Ecoli rRNA inh: reduced GFP signal of wild-type E. coli, primary screen, bacterial rRNA inhibitor project, GFP/RFP fluorescence, OD600, single point; E. coli WT GFP vs humanized-ribosome RFP mutants, 24 h; stronger effect = lower value; DMSO median 0, no signal -100; GFP signal change (wild-type ribosome), % (concentration not given with the values); 1.6% of 350,000 active; AID 720706, 2013;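 active = significant combined selectivity score with lowered wild-type GFP, culture density cut under 30%, mutant RFP and density less affected; inactive = any of these conditions unmet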
E-selectin induc: E-selectin induction in HUVECs, primary screen, imaging, HUVEC, immunofluorescence imaging, single point. P16581. normalized: neutral wells 0, TNF-alpha wells 100. activation, % at 7.58 µM. 0.37% of 260,000 active. AID 686992, 2013;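 active = mean E-selectin-positive cell signal at least 10% of the positive control, reached in at least 60% of replicates, without over 20% cell loss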
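Test system: HUVEC | Signal: Immunofluorescence imaging | Read-out: Percent E-selectin-positive cells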
GSIS activator: GLuc luminescence reporter in INS-1E cells, primary screen for activators of glucose-dependent secretion of insulin; AID 743287, 2014; INS-1E GLuc reporter insulin secretion, 2-3 h; 0.61% of 370,000 active; activation, % at 16.6 µM;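 active = lowest replicate activation of at least 40%, so every replicate reaches that level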;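 also: 0% = median of neutral control wells and 100% = median of IBMX positive control wells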
RAD54 inh: inhibitors of human RAD54 branch migration, primary screen, biochemical, fluorescence, single point; 0.14% of 360,000 active; inhibition, % at 10.4 µM; DNA repair and recombination protein RAD54-like (Homo sapiens), Q92698; RAD54 Holliday junction branch migration, FAM/BHQ fluorescence; AID 602329, 2012;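 active = mean normalized replicate activity at least 40 and at least half of replicates scoring 40 or more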;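 also: 0% = median of neutral control wells and 100% = median of positive control wells; inhibitors cause a drop in the FAM fluorescence signal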
MLL AF4-AF9 inh: inhibitors of AF4 peptide binding to AF9, primary screen, biochemical, AlphaScreen, biotin-AF4 peptide, FLAG-AF9, single point. AID 651704, 2012. 0.47% of 350,000 active. inhibition, % at 10 µM. Protein AF-9 (Homo sapiens), P42568;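 active = every replicate reaching a set inhibition limit, whatever the replicate mean, cut at about 25% in these data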;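 also: 0% = plate neutral control median and 100% = total signal loss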
Target sequence (P42568 whole entry, looked up): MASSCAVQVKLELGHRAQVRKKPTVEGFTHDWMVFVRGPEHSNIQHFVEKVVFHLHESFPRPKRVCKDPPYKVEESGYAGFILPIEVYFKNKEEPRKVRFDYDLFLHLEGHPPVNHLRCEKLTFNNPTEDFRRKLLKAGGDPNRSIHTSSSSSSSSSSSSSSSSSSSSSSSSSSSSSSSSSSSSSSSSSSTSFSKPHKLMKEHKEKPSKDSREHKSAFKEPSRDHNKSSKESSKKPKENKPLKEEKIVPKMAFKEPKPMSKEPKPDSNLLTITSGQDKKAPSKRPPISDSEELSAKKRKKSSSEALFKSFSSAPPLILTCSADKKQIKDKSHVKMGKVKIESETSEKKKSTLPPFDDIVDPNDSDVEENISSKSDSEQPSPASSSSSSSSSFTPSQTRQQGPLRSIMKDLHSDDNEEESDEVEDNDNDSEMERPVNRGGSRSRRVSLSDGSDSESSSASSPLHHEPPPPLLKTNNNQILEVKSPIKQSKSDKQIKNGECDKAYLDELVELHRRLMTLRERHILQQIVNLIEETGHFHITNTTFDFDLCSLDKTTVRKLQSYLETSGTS
RAD52 inh: RAD52 DNA annealing inhibitors, primary screen, biochemical, FRET, single point, set 2 | DNA repair protein RAD52 homolog (Homo sapiens), P43351 | recombinant RAD52 DNA annealing, FRET fluorescence | 0.46% of 360,000 active | inhibition, % at 18.7 µM;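 active = every replicate showing at least 50% inhibition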
Numbers without * were called inactive; ? = inconclusive; . = not tested or not shown. Shown are actives, neighbours in structure and some others; about 2.6% of the full set was active somewhere.

SMILES	Ecoli rRNA inh	E-selectin induc	GSIS activator	RAD54 inh	MLL AF4-AF9 inh	RAD52 inh
CC(=O)Nc1ccc(NC(=O)COc2cccc3ccccc23)cc1	-3	4	1	0	1	-12
COc1ccc(OC)c(-c2csc(NC(=O)CN3C(=O)NC4(CCCC4)C3=O)n2)c1	-25*	-2	-13	.	4	-11
CCOC(=O)Cn1cc(/C=C(/C#N)C(=O)NC(C)C)c2ccccc21	-9	83*	-15	-3	1	-17
COC(=O)[C@]1(C)CCC[C@@]2(C)C3CC[C@@]4(C)C[C@]3(CCC21)CC(=O)N4 (some centres undefined)	-28*	0	-15	-4	.	-2
CC(=O)c1sc(N/N=C/c2cccc(O)c2)nc1C	-21*	0	8	11	6	-8
C[C@H](CO)N1C[C@H](C)[C@@H](CN(C)Cc2ccc(Oc3ccccc3)cc2)Oc2ccc(NC(=O)CCCN(C)C)cc2CC1=O	-56	.	19	15	?	57*
C[C@@H]1CN([C@H](C)CO)C(=O)c2cc(NC(=O)Nc3cccc4ccccc34)ccc2O[C@H]1CN(C)Cc1ccc(-c2ccccc2)cc1	2	1	8	-4	3	-6
Cc1ccc(NC(=O)c2ccccc2-c2ccccc2C(=O)O)cc1	-7	.	16	.	-3	-6
FC(F)(F)c1ccnc(Sc2n[nH]c(C(F)(F)F)n2)c1	-25*	.	0	.	-4	-5
Cc1sc(N/N=C/c2ccco2)nc1-c1ccccc1	-14	.	6	.	25*	-4
CC1=CC(=O)C=CC1=Nc1ccc(N(C)C)cc1	-4	0	9	.	91*	-4
CCOc1ccc(CCNC(=O)c2ccc(CS(=O)Cc3ccc(Cl)cc3)o2)cc1OCC (centres undefined)	-32*	0	-22	4	-1	-13
O=C(CCl)N=c1sccn1Cc1ccccc1Cl	-4	.	61*	-12	1	-4
C[C@H]1CCCCO[C@H](CN(C)CC2CCCCC2)[C@@H](C)CN([C@@H](C)CO)C(=O)c2cc(NC(=O)c3ccccc3)ccc2O1	-5	1	-8	9	0	-178
COc1ccc(C(=O)Nc2ccccc2C(=O)NCC2CCCO2)cc1 (centres undefined)	-1	0	52*	7	0	-16
CCCN1[C@@H]2Cn3c(ccc(/C=C/c4ccccc4)c3=O)[C@H]1[C@@H](C(=O)NCc1ccccn1)[C@@H]2CO	-5	0	-6	0	-2	-11
CCC(=O)N1[C@H](CO)[C@H]2c3ccccc3N(C(=O)Nc3ccccc3Cl)C[C@H]21	2	0	4	-6	.	-7
C[C@@H]1CN([C@H](C)CO)C(=O)c2cc(C3=CCCC3)cnc2O[C@@H]1CN(C)C(=O)Nc1ccccc1	-1	59*	11	-3	-1	20
O=C(NC[C@H]1CC[C@H]2[C@H](CN2S(=O)(=O)c2ccccc2)O1)NC1CCCCC1	.	.	.	.	-3	12
CNc1nc(Sc2ccccc2)cc(C(F)(F)F)n1	-3	.	51*	-1	.	-3
C[C@H](O)C#Cc1cnc2c(c1)C(=O)N([C@@H](C)CO)C[C@@H](C)[C@H](CN(C)C(=O)c1ccccc1)O2	2	0	18	4	-3	-1
CCC(=O)c1ccc(OCCn2cncn2)cc1	.	.	.	-11	.	.
CCOc1ccc(NC(=O)CNC(=O)c2ccc(OC)c(OC)c2)cc1	.	.	4	-10	.	.
CN(C)C(=O)[C@@H]1[C@@H](CO)[C@@H]2Cn3c(ccc(C4=CCCC4)c3=O)[C@H]1N2C	3	0	14	12	-1	5
COc1ccc(NS(=O)(=O)c2ccc(Cl)c(NC(=O)c3cccnc3Cl)c2)cc1	-20	-1	-15	.	1	1
SMILES	Ecoli rRNA inh	E-selectin induc	GSIS activator	RAD54 inh	MLL AF4-AF9 inh	RAD52 inh
C=CCOc1ccc(CNc2ccc3[nH]c(=O)[nH]c3c2)cc1	-14*	-1	3	.	4	-9
Cc1ccc(Sc2ncccc2C(=O)O)cc1C	12	.	5	.	?	-5
COc1ccc(-c2nc(C#N)c(N3CCCCC3)o2)cc1	-27	.	8	3	4	7
O=C(N/N=C/c1ccc(O)c(O)c1)c1ccc(CSc2cccc3cccnc23)cc1	-16*	.	10	3	.	-4
COc1ccc(Nc2cc(C(=O)NCCCN3CCOCC3)c3ccccc3n2)cc1OC	.	.	3	-4	.	.
CO[C@@H]1CN(C)C(=O)c2cc(NC(=O)c3cnccn3)ccc2OC[C@H](C)N(C(C)=O)C[C@H]1C	3	0	11	3	-1	-14
O=C1OC(c2ccc3ccccc3c2O)(c2ccc3ccccc3c2O)c2ccccc21	-41*	1	-6	8	10	-8
O=C1CSC(c2ccc([N+](=O)[O-])cc2)N1CCN1CCCCC1 (centres undefined)	13	0	13	.	0	0
CCCS(=O)(=O)c1ccc(COC(=O)c2cccc(NC(=O)C(C)C)c2)cc1	-39*	.	-8	.	1	-12
CC1=NN(c2ccccc2)C(=O)C1N=Nc1ccc(N)cc1 (centres undefined)	.	.	.	1	.	.
Cc1cc(C(=O)CSc2nnnn2-c2ccc(O)cc2)c(C)n1C	-26*	.	-2	.	3	-18
CC(=O)c1cccc(-c2csc3ncnc(Sc4nnnn4C)c23)c1	3	0	42*	2	-2	-12
OCCNC(=S)Nc1ccc(Cl)c(Cl)c1	-17	.	-32	-8	9	-6
CCOC(=O)Cc1csc(NC(=O)CCc2ccccc2)n1	-9	.	-19	-10	-1	-4
C[C@H]1CN([C@@H](C)CO)C(=O)c2cc(C#Cc3cccnc3)cnc2O[C@H]1CN(C)Cc1ccccc1	0	0	1	4	-3	-10

Screening results: PubChem, Broad Institute
